This is an account of results in publication PMC5598371 (Toxicology Reports, 2015).

Data set [1] concerns HGEP vs human OSCC cell lines. Description: Tumor-specificity. It is filed as cell-based. The following applies: for Tumor-specificity index (TS) F/B: CC50 HGEP / mean CC50 OSCC lines; for Potency-selectivity expression (PSE) F/B^2: TS x (1/B) x 100, HGEP as normal cells.
A short description of data set [2]: Cytotoxic activity, MTT method. Format: cell-based. The following applies: human, oral keratinocytes (HOK), normal epithelial cells. The procedure, abridged: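 HOK grown in keratinocyte growth supplement medium, harvested with 0.25% trypsin-0.025% EDTA. Seeded at 2.5 × 10^3 cells/0.1 ml, grown 48 h, then medium replaced with fresh medium containing test compound dilutions (80 mM DMSO stocks; final DMSO usually below […]) or matched DMSO vehicle. After incubation, 0.2 mg/ml MTT for 3 h, DMSO lysis, A540. CC50 from dose–response curve.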
In general terms: Formazan colour is commonly taken as a measure of viable cells.

Another data set deals with HSC-3. The conditions noted are these: read-out: 50% cytotoxic concentration (CC50); HSC-3, derived from tongue; cited from earlier work.
Data set [3] in a line: Effect of tetraethylammonium or cycloheximide on cytotoxicity. It is filed as cell-based. The following applies: Supplementary Fig. 3.
The test system of data set [4] is Periodontal ligament fibroblast (HPLF). The conditions noted are these: read-out: 50% cytotoxic concentration (CC50), normal; cited from earlier work.
A further data set has as its system Ca9-22. The following applies: read-out: 50% cytotoxic concentration (CC50); Ca9-22, derived from gingiva (A); cited from earlier work.
Data set [5] relates to HGF/HPLF/HPC vs human OSCC cell lines. Description: Tumor-specificity. It is filed as cell-based. The conditions noted are these: TS x (1/B) x 100; HGF/HPLF/HPC as normal cells.
The test system is the same in data set [6]. The following applies: mean CC50 HGF/HPLF/HPC / mean CC50 OSCC lines; cited from earlier work.
Data set [7] relates to Gingival fibroblast (HGF). The conditions noted are these: read-out: 50% cytotoxic concentration (CC50), normal (C); cited from earlier work.
Data set [8] relates to HOK vs human OSCC cell lines. Description: Tumor-specificity. Format: cell-based. The conditions noted are these: for Tumor-specificity index (TS) E/B: CC50 HOK / mean CC50 OSCC lines; for Potency-selectivity expression (PSE) E/B^2: TS x (1/B) x 100, HOK as normal cells.
A further data set deals with HSC-2. The conditions noted are these: read-out: 50% cytotoxic concentration (CC50); HSC-2, derived from tongue; cited from earlier work.
A further data set relates to HGF vs Ca9-22. The conditions noted are these: CC50 HGF / CC50 Ca9-22; cited from earlier work.
The test system of a further data set is HSC-4. The following applies: read-out: 50% cytotoxic concentration (CC50); HSC-4, derived from tongue; cited from earlier work.
A short description of data set [9]: Cytotoxic activity, MTT method. It is filed as cell-based. The following applies: human.
In the next data set the test system is Pulp cell (HPC). The following applies: read-out: 50% cytotoxic concentration (CC50), normal; cited from earlier work.
In the next data set the test system is HSC-2 cells. The experiment in a line: Time course of cytotoxicity induction. It is filed as cell-based, human. The following applies: higher concentrations, Fig. 2. The procedure, abridged:
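Pulse-chase in HSC-2 (DMEM, 10% heat-inactivated FBS, 37 °C, 5% CO2). Cells seeded at 2.5 × 10^3/0.1 ml and grown 48 h. Exposed to graded test compound concentrations for varied times, then switched to drug-free medium until 47 h after first addition. Viability by MTT (0.2 mg/ml, 3 h, A540). CC50 from dose–response curve. Triplicates (Exp. I), quadruplicates (Exp. II).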

For the molecule `COc1ccc2occ(/C=C/c3cc(OC)c(OC)c(OC)c3)c(=O)c2c1` [compound 6, (E)-6-methoxy-3-(3,4,5-trimethoxystyryl)-4H-chromen-4-one], the “Tumor-specificity index (TS) F/B” value in data set [1] came to 46.9. Moreover, in data set [1], the “Potency-selectivity expression (PSE) F/B^2” value turned out to be 361. The CC50 in data set [2] is 77 µM; with HSC-3, 21 µM; in data set [4], 190 µM; in the data set with Ca9-22, 10 µM; in [7] it was 544 µM; in the data set on HSC-2, 6.8 µM. Further, the CC50 with HSC-4 was 13 µM; in data set [9] it was 610 µM; in the data set on Pulp cell (HPC) it was 284 µM. Moreover, in data set [3], the “effect of pretreatment with cycloheximide on cytotoxicity” value was “inhibited”. The “Potency-selectivity expression (PSE) D/B^2” value in [5] is recorded as 200. In addition, the “Tumor-specificity index (TS) D/B” value in [6] is given as 26.1. Besides, in data set [8], the “Tumor-specificity index (TS) E/B” value was determined as 5.9. Moreover, the “Potency-selectivity expression (PSE) E/B^2” value in data set [8] is given as 45. Besides, the “Tumor-specificity index (TS) C/A” value in the data set on HGF vs Ca9-22 is 54.4. The viable cells left with HSC-2 cells is 30%.
Consider `O=c1[nH]cc(F)c(=O)[nH]1` [5-FU, 5-fluorouracil, reference compound], for which, in data set [1], the “Tumor-specificity index (TS) F/B” value stood at 1.0. Also, the “Potency-selectivity expression (PSE) F/B^2” value in [1] is 5.6. In addition, the CC50 in data set [2] is 24.7 µM; in the data set on HSC-3, 16 µM; in data set [4], above 1000 µM; in the data set with Ca9-22, 29 µM; in data set [7], above 1000 µM; in the data set with HSC-2 it was 13 µM. Further, the CC50 is 13 µM in the data set with HSC-4, 18.8 µM in data set [9] and above 1000 µM in the data set with Pulp cell (HPC). Also, the “Potency-selectivity expression (PSE) D/B^2” value in data set [5] is given as above 309. For the same molecule, the “Tumor-specificity index (TS) D/B” value in data set [6] is above 55.6. Besides, in data set [8], the “Tumor-specificity index (TS) E/B” value is listed as 1.4. Besides, in data set [8], the “Potency-selectivity expression (PSE) E/B^2” value amounted to 7.8. For the same molecule, in the data set on HGF vs Ca9-22, the “Tumor-specificity index (TS) C/A” value was above 34.5.
Turning to `COc1cccc2c1C(=O)c1c(O)c3c(c(O)c1C2=O)C[C@@](O)(C(=O)CO)C[C@@H]3O[C@H]1C[C@H](N)[C@H](O)[C@H](C)O1` [Doxorubicin, doxorubicin, reference compound], the “Tumor-specificity index (TS) F/B” value in [1] was 0.2. In [1], the “Potency-selectivity expression (PSE) F/B^2” value amounted to 133. Moreover, the CC50 in data set [2] is 1.31 µM; in the data set on HSC-3, 0.11 µM; in [4], 0.87 µM; with Ca9-22 it was 0.26 µM; in data set [7], 0.87 µM; in the data set with HSC-2 it was 0.12 µM. Moreover, the CC50 is 0.094 µM in the data set with HSC-4, 0.027 µM in data set [9] and above 10 µM with Pulp cell (HPC). Also, in data set [5], the “Potency-selectivity expression (PSE) D/B^2” value was above 17333. For the same molecule, the “Tumor-specificity index (TS) D/B” value in [6] was above 26.0. The “Tumor-specificity index (TS) E/B” value in [8] was 8.7. Also, the “Potency-selectivity expression (PSE) E/B^2” value in data set [8] is on record as 5800. In addition, the “Tumor-specificity index (TS) C/A” value with HGF vs Ca9-22 is listed as 3.3.
